Reference: ChEMBL document CHEMBL5532695, “4-Trifluoromethyl bithiazoles as broad-spectrum antimicrobial agents for virus-related bacterial infections or co-infections” (RSC Med Chem, 2024)

System: Zika virus
Conditions: vero e6; call rule not given here

SMILES | IC50
O=C(Nc1nc(C(F)(F)F)c(-c2csc(Nc3ccc(O)c(C(=O)O)c3)n2)s1)c1ccccc1 | Not Active

System: Enterococcus faecium
Experiment: Antibacterial activity against Vancomycin resistant Enterococcus faecium SI-1831 assessed as reduction in microbial growth measured after 18 hrs by CLSI based broth microdilution method
Format: functional
Conditions: not given
Outline: (§1)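 Gram-positive clinical isolates; compounds dissolved in DMSO (50 mg mL−1 stock) and diluted in medium; MIC by CLSI broth microdilution in Mueller–Hinton medium, inoculum 5 × 10^4 CFU per well, read after 18 h at 35 ± 2 °C; triplicate.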

SMILES | MIC [mg/L]
O=C(Nc1nc(C(F)(F)F)c(-c2csc(Nc3ccc(O)c(C(=O)O)c3)n2)s1)c1ccccc1 | 32

Biological target: Phosphatidylinositol 4-kinase beta (Homo sapiens, UniProt Q9UBF8)
Sequence (Q9UBF8 whole entry): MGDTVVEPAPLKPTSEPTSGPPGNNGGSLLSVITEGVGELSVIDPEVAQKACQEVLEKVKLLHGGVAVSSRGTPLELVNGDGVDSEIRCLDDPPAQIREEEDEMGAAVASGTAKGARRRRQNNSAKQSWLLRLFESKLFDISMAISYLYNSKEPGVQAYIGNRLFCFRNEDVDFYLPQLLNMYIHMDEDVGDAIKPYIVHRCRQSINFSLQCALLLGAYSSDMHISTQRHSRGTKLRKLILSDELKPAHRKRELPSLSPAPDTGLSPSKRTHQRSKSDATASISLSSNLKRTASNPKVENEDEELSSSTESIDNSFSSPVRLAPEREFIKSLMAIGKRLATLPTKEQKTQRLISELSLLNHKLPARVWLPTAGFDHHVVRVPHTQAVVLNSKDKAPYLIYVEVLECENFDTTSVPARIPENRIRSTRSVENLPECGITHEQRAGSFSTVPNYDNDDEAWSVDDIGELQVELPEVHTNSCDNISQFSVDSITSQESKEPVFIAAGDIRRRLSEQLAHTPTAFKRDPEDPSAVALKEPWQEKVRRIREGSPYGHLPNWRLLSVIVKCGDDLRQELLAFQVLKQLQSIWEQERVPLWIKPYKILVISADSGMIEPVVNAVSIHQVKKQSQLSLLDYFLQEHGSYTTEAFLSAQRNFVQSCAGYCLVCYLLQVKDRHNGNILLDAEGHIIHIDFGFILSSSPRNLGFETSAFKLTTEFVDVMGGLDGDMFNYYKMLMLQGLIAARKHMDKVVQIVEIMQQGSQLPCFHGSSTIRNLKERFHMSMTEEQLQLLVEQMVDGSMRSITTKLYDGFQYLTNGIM
Experiment: Inhibition of recombinant full length his tagged PI4KB (unknown origin) incubated for 10 mins in presence of ATP by ADP-glo kinase assay
Conditions: not given

SMILES | IC50
O=C(Nc1nc(C(F)(F)F)c(-c2csc(Nc3ccc(O)c(C(=O)O)c3)n2)s1)c1ccccc1 | Not Active

System: Staphylococcus epidermidis
Experiment: Antibacterial activity against linezolid-resistant Staphylococcus epidermidis SI-1266 assessed as reduction in microbial growth measured after 18 hrs by CLSI based broth microdilution method
Format: functional
Conditions: not given
Outline: as §1

SMILES | MIC [mg/L]
O=C(Nc1nc(C(F)(F)F)c(-c2csc(Nc3ccc(O)c(C(=O)O)c3)n2)s1)c1ccccc1 | 32

System: Staphylococcus haemolyticus
Experiment: Antibacterial activity against oxacillin-resistant Staphylococcus haemolyticus SI-6/2011 assessed as reduction in microbial growth measured after 18 hrs by CLSI based broth microdilution method
Format: functional
Conditions: not given
Outline: as §1

SMILES | MIC [mg/L]
O=C(Nc1nc(C(F)(F)F)c(-c2csc(Nc3ccc(O)c(C(=O)O)c3)n2)s1)c1ccccc1 | 32

System: Enterococcus faecium
Experiment: Antibacterial activity against Vancomycin/teicoplanin resistant Enterococcus faecium SI-759 assessed as reduction in microbial growth measured after 18 hrs by CLSI based broth microdilution method
Format: functional
Conditions: not given
Outline: as §1

SMILES | MIC [mg/L]
O=C(Nc1nc(C(F)(F)F)c(-c2csc(Nc3ccc(O)c(C(=O)O)c3)n2)s1)c1ccccc1 | 16

System: Bacillus subtilis
Experiment: Antibacterial activity against Bacillus subtilis ATCC 6633 assessed as reduction in microbial growth measured after 18 hrs by CLSI based broth microdilution method
Format: functional
Conditions: not given
Outline: (§2)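 MIC by CLSI broth microdilution in Mueller–Hinton medium, triplicate. Inoculum 5 × 10^4 CFU per well. Compounds taken up in DMSO (50 mg mL−1 stock) and diluted in medium. Read after 18 h at 35 ± 2 °C.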

SMILES | MIC [mg/L]
O=C(Nc1nc(C(F)(F)F)c(-c2csc(Nc3ccc(O)c(C(=O)O)c3)n2)s1)c1ccccc1 | 16

System: Enterococcus faecalis
Experiment: Bactericidal activity against Enterococcus faecalis ATCC 29212 assessed as reduction in microbial growth measured after 18 hrs by CLSI based broth microdilution method
Format: functional
Conditions: not given
Outline: (§3)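 MBC by CLSI broth microdilution in Mueller–Hinton medium, triplicate. Inoculum 5 × 10^4 CFU per well. Read after 18 h at 35 ± 2 °C.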

SMILES | MBC [mg/L]
O=C(Nc1nc(C(F)(F)F)c(-c2csc(Nc3ccc(O)c(C(=O)O)c3)n2)s1)c1ccccc1 | > 32

System: Enterococcus faecalis
Experiment: Antibacterial activity against Enterococcus faecalis ATCC 29212 assessed as reduction in microbial growth measured after 18 hrs by CLSI based broth microdilution method
Format: functional
Conditions: not given
Outline: as §2

SMILES | MIC [mg/L]
O=C(Nc1nc(C(F)(F)F)c(-c2csc(Nc3ccc(O)c(C(=O)O)c3)n2)s1)c1ccccc1 | 16

System: Enterococcus faecium
Experiment: Bactericidal activity against Vancomycin resistant Enterococcus faecium SI-3856B assessed as reduction in microbial growth measured after 18 hrs by CLSI based broth microdilution method
Format: functional
Conditions: not given

SMILES | MBC [mg/L]
O=C(Nc1nc(C(F)(F)F)c(-c2csc(Nc3ccc(O)c(C(=O)O)c3)n2)s1)c1ccccc1 | > 64

System: Escherichia coli
Experiment: Synergistic antibacterial activity against Escherichia coli CCUGT incubated for 18 to 24 hrs in presence of colistin by broth microdilution method
Format: functional
Conditions: time 18-24 hrs

SMILES | MAC [µg/mL]
O=C(Nc1nc(C(F)(F)F)c(-c2csc(Nc3ccc(O)c(C(=O)O)c3)n2)s1)c1ccccc1 | >64

System: Staphylococcus haemolyticus
Experiment: Bactericidal activity against oxacillin-resistant Staphylococcus haemolyticus SI-6/2011 assessed as reduction in microbial growth measured after 18 hrs by CLSI based broth microdilution method
Format: functional
Conditions: not given

SMILES | MBC [mg/L]
O=C(Nc1nc(C(F)(F)F)c(-c2csc(Nc3ccc(O)c(C(=O)O)c3)n2)s1)c1ccccc1 | 64

System: not listed separately
Experiment: Cytotoxicity against african green monkey Vero E6 cells assessed as reduction in cell viability by MTT assay
Format: toxicity, cell-based
Conditions: chlorocebus sabaeus, Vero E6 cells (Vero C1008)
Outline: (§4)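 MTT viability on HeLa or VeroE6 cells, run in parallel with the antiviral assays. CC50 from variable-slope sigmoidal dose–response regression.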

SMILES | CC50 [µM]
O=C(Nc1nc(C(F)(F)F)c(-c2csc(Nc3ccc(O)c(C(=O)O)c3)n2)s1)c1ccccc1 | > 50

System: Enterococcus faecium
Experiment: Bactericidal activity against Vancomycin/teicoplanin resistant Enterococcus faecium SI-759 assessed as reduction in microbial growth measured after 18 hrs by CLSI based broth microdilution method
Format: functional
Conditions: not given

SMILES | MBC [mg/L]
O=C(Nc1nc(C(F)(F)F)c(-c2csc(Nc3ccc(O)c(C(=O)O)c3)n2)s1)c1ccccc1 | 64

System: Enterococcus faecium
Experiment: Antibacterial activity against Vancomycin resistant Enterococcus faecium SI-3856B assessed as reduction in microbial growth measured after 18 hrs by CLSI based broth microdilution method
Format: functional
Conditions: not given
Outline: as §1

SMILES | MIC [mg/L]
O=C(Nc1nc(C(F)(F)F)c(-c2csc(Nc3ccc(O)c(C(=O)O)c3)n2)s1)c1ccccc1 | 32

System: Bacillus subtilis
Experiment: Bactericidal activity against Bacillus subtilis ATCC 6633 assessed as reduction in microbial growth measured after 18 hrs by CLSI based broth microdilution method
Format: functional
Conditions: not given
Outline: as §3

SMILES | MBC [mg/L]
O=C(Nc1nc(C(F)(F)F)c(-c2csc(Nc3ccc(O)c(C(=O)O)c3)n2)s1)c1ccccc1 | > 32

System: Klebsiella pneumoniae
Experiment: Synergistic antibacterial activity against Klebsiella pneumoniae ATCC 13833 incubated for 18 to 24 hrs in presence of colistin by broth microdilution method
Format: functional
Conditions: time 18-24 hrs

SMILES | MAC [µg/mL]
O=C(Nc1nc(C(F)(F)F)c(-c2csc(Nc3ccc(O)c(C(=O)O)c3)n2)s1)c1ccccc1 | >64

System: Streptococcus pyogenes
Experiment: Bactericidal activity against Streptococcus pyogenes ATCC 12344 assessed as reduction in microbial growth measured after 18 hrs by CLSI based broth microdilution method
Format: functional
Conditions: not given
Outline: as §3

SMILES | MBC [mg/L]
O=C(Nc1nc(C(F)(F)F)c(-c2csc(Nc3ccc(O)c(C(=O)O)c3)n2)s1)c1ccccc1 | 32

System: not listed separately
Experiment: Cytotoxicity against human HeLa cells assessed as reduction in cell viability by MTT assay
Format: toxicity, cell-based
Conditions: not given
Outline: as §4

SMILES | CC50 [µM]
O=C(Nc1nc(C(F)(F)F)c(-c2csc(Nc3ccc(O)c(C(=O)O)c3)n2)s1)c1ccccc1 | > 50

System: Staphylococcus aureus
Experiment: Bactericidal activity against Staphylococcus aureus ATCC 25923 assessed as reduction in microbial growth measured after 18 hrs by CLSI based broth microdilution method
Format: functional
Conditions: not given
Outline: as §3

SMILES | MBC [mg/L]
O=C(Nc1nc(C(F)(F)F)c(-c2csc(Nc3ccc(O)c(C(=O)O)c3)n2)s1)c1ccccc1 | 32

System: Streptococcus pyogenes
Experiment: Antibacterial activity against Streptococcus pyogenes ATCC 12344 assessed as reduction in microbial growth measured after 18 hrs by CLSI based broth microdilution method
Format: functional
Conditions: not given
Outline: as §2

SMILES | MIC [mg/L]
O=C(Nc1nc(C(F)(F)F)c(-c2csc(Nc3ccc(O)c(C(=O)O)c3)n2)s1)c1ccccc1 | 4

System: Acinetobacter baumannii
Experiment: Synergistic antibacterial activity against Acinetobacter baumannii ATCC 17978 incubated for 18 to 24 hrs in presence of colistin by broth microdilution method
Format: functional
Conditions: time 18-24 hrs

SMILES | MAC [µg/mL]
O=C(Nc1nc(C(F)(F)F)c(-c2csc(Nc3ccc(O)c(C(=O)O)c3)n2)s1)c1ccccc1 | >64

System: Staphylococcus aureus
Experiment: Bactericidal activity against methicillin-resistant Staphylococcus aureus ATCC 43300 assessed as reduction in microbial growth measured after 18 hrs by CLSI based broth microdilution method
Format: functional
Conditions: not given

SMILES | MBC [mg/L]
O=C(Nc1nc(C(F)(F)F)c(-c2csc(Nc3ccc(O)c(C(=O)O)c3)n2)s1)c1ccccc1 | > 64

System: Enterococcus faecium
Experiment: Bactericidal activity against Vancomycin resistant Enterococcus faecium SI-1831 assessed as reduction in microbial growth measured after 18 hrs by CLSI based broth microdilution method
Format: functional
Conditions: not given

SMILES | MBC [mg/L]
O=C(Nc1nc(C(F)(F)F)c(-c2csc(Nc3ccc(O)c(C(=O)O)c3)n2)s1)c1ccccc1 | > 64

System: Staphylococcus epidermidis
Experiment: Bactericidal activity against linezolid-resistant Staphylococcus epidermidis SI-1266 assessed as reduction in microbial growth measured after 18 hrs by CLSI based broth microdilution method
Format: functional
Conditions: not given

SMILES | MBC [mg/L]
O=C(Nc1nc(C(F)(F)F)c(-c2csc(Nc3ccc(O)c(C(=O)O)c3)n2)s1)c1ccccc1 | 64

System: Staphylococcus warneri
Experiment: Bactericidal activity against oxacillin-resistant Staphylococcus warneri SI-5/2011 assessed as reduction in microbial growth measured after 18 hrs by CLSI based broth microdilution method
Format: functional
Conditions: not given

SMILES | MBC [mg/L]
O=C(Nc1nc(C(F)(F)F)c(-c2csc(Nc3ccc(O)c(C(=O)O)c3)n2)s1)c1ccccc1 | 64

System: rhinovirus A16
Conditions: hela

SMILES | IC50
O=C(Nc1nc(C(F)(F)F)c(-c2csc(Nc3ccc(O)c(C(=O)O)c3)n2)s1)c1ccccc1 | Not Active

System: Staphylococcus warneri
Experiment: Antibacterial activity against oxacillin-resistant Staphylococcus warneri SI-5/2011 assessed as reduction in microbial growth measured after 18 hrs by CLSI based broth microdilution method
Format: functional
Conditions: not given
Outline: as §1

SMILES | MIC [mg/L]
O=C(Nc1nc(C(F)(F)F)c(-c2csc(Nc3ccc(O)c(C(=O)O)c3)n2)s1)c1ccccc1 | 64

System: Staphylococcus aureus
Experiment: Antibacterial activity against Staphylococcus aureus ATCC 25923 assessed as reduction in microbial growth measured after 18 hrs by CLSI based broth microdilution method
Format: functional
Conditions: not given
Outline: as §2

SMILES | MIC [mg/L]
O=C(Nc1nc(C(F)(F)F)c(-c2csc(Nc3ccc(O)c(C(=O)O)c3)n2)s1)c1ccccc1 | 16

System: Pseudomonas aeruginosa
Experiment: Synergistic antibacterial activity against Pseudomonas aeruginosa ATCC 27853 incubated for 18 to 24 hrs in presence of colistin by broth microdilution method
Format: functional
Conditions: time 18-24 hrs

SMILES | MAC [µg/mL]
O=C(Nc1nc(C(F)(F)F)c(-c2csc(Nc3ccc(O)c(C(=O)O)c3)n2)s1)c1ccccc1 | >64

System: enterovirus D68
Conditions: hela

SMILES | IC50
O=C(Nc1nc(C(F)(F)F)c(-c2csc(Nc3ccc(O)c(C(=O)O)c3)n2)s1)c1ccccc1 | Not Active

System: Staphylococcus aureus
Experiment: Antibacterial activity against methicillin-resistant Staphylococcus aureus ATCC 43300 assessed as reduction in microbial growth measured after 18 hrs by CLSI based broth microdilution method
Format: functional
Conditions: not given
Outline: as §1

SMILES | MIC [mg/L]
O=C(Nc1nc(C(F)(F)F)c(-c2csc(Nc3ccc(O)c(C(=O)O)c3)n2)s1)c1ccccc1 | 32
